Reference: ChEMBL document CHEMBL5724801, “EUbOPEN Chemogenomics Library - Multiplex” (2024)
Values joined by “and” are separate entries in the source; they are usually repeats but may differ in a detail not shown here. Identical values can stand only once.

System: HEK-293T
Experiment: Multiplex assay against HEK293T
Assay type: toxicity, cell-based
Conditions: human
Outline: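 Cells stained live at seeding with Hoechst33342, BioTracker Green Microtubule Cytoskeleton Dye, MitoTracker Red and Annexin V Alexa Fluor 680 were imaged on a CQ1 microscope at 37°C and 5% CO2 after compound addition. Their classification by CellPathfinder machine-learning gating ran from Hoechst high-intensity objects versus normal cells, to healthy, pyknosed or fragmented nuclei among normal cells, to mitotic or apoptotic among pyknosed cells. Tubulin, mitochondrial-mass and membrane-permeability phenotypes are per cents of healthy-nucleus cells.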

[1] = 12 h, 1 µM, compound concentration 1 uM
[2] = 12 h, 10 µM, compound concentration 10 uM
[3] = 24 h, 1 µM, compound concentration 1 uM
[4] = 24 h, 10 µM, compound concentration 10 uM
[5] = 48 h, 1 µM, compound concentration 1 uM
[6] = 48 h, 10 µM, compound concentration 10 uM

## Cl.NCCc1ccc(O)c(O)c1 [DOPAMINE HYDROCHLORIDE]
[1]
  Population Apoptotic (%): 31% and 54%
  Population Fragmented Nuclei (%): 6% and 7%
  Population Healthy Nuclei (%): 77% and 78%
  Population Hoechst High Intensity Objects (%): 10% and 6%
  Population Membrane Permeable-Phenotype (%): 0%
  Population Mitochondria Different-Phenotype (%): 54% and 58%
  Population Mitotic Cells (%): 68% and 46%
  Population Normal (%): 89% and 93%
  Population Pyknosed Nuclei (%): 16% and 14%
  Population Tubulin-Different-Phenotype (%): 36% and 18%
  Total Cell Count: 324 and 372
[2]
  Population Apoptotic (%): 46% and 37%
  Population Fragmented Nuclei (%): 5%
  Population Healthy Nuclei (%): 77% and 83%
  Population Hoechst High Intensity Objects (%): 6% and 5%
  Population Membrane Permeable-Phenotype (%): 0%
  Population Mitochondria Different-Phenotype (%): 57% and 51%
  Population Mitotic Cells (%): 53% and 62%
  Population Normal (%): 93% and 94%
  Population Pyknosed Nuclei (%): 17% and 11%
  Population Tubulin-Different-Phenotype (%): 43% and 23%
  Total Cell Count: 344 and 413
[3]
  Population Apoptotic (%): 44% and 20%
  Population Fragmented Nuclei (%): 9% and 8%
  Population Healthy Nuclei (%): 76% and 85%
  Population Hoechst High Intensity Objects (%): 4% and 5%
  Population Membrane Permeable-Phenotype (%): 1% and 0%
  Population Mitochondria Different-Phenotype (%): 40% and 46%
  Population Mitotic Cells (%): 55% and 79%
  Population Normal (%): 95% and 94%
  Population Pyknosed Nuclei (%): 13% and 5%
  Population Tubulin-Different-Phenotype (%): 19% and 11%
  Total Cell Count: 451 and 478
[4]
  Population Apoptotic (%): 39% and 38%
  Population Fragmented Nuclei (%): 7% and 9%
  Population Healthy Nuclei (%): 79% and 83%
  Population Hoechst High Intensity Objects (%): 5%
  Population Membrane Permeable-Phenotype (%): 0%
  Population Mitochondria Different-Phenotype (%): 36% and 40%
  Population Mitotic Cells (%): 60% and 61%
  Population Normal (%): 94%
  Population Pyknosed Nuclei (%): 12% and 7%
  Population Tubulin-Different-Phenotype (%): 23% and 15%
  Total Cell Count: 393 and 533
[5]
  Population Apoptotic (%): 19% and 23%
  Population Fragmented Nuclei (%): 14% and 10%
  Population Healthy Nuclei (%): 78% and 81%
  Population Hoechst High Intensity Objects (%): 4%
  Population Membrane Permeable-Phenotype (%): 1% and 0%
  Population Mitochondria Different-Phenotype (%): 23% and 20%
  Population Mitotic Cells (%): 80% and 76%
  Population Normal (%): 95%
  Population Pyknosed Nuclei (%): 7%
  Population Tubulin-Different-Phenotype (%): 14% and 7%
  Total Cell Count: 785 and 638
[6]
  Population Apoptotic (%): 30% and 17%
  Population Fragmented Nuclei (%): 14% and 12%
  Population Healthy Nuclei (%): 79% and 83%
  Population Hoechst High Intensity Objects (%): 3% and 1%
  Population Membrane Permeable-Phenotype (%): 0%
  Population Mitochondria Different-Phenotype (%): 24% and 17%
  Population Mitotic Cells (%): 70% and 82%
  Population Normal (%): 96% and 98%
  Population Pyknosed Nuclei (%): 6% and 4%
  Population Tubulin-Different-Phenotype (%): 13% and 7%
  Total Cell Count: 660 and 859

## CNC[C@H](O)c1ccc(O)c(O)c1 [EPINEPHRINE]
[1]
  Population Apoptotic (%): 20% and 56%
  Population Fragmented Nuclei (%): 6%
  Population Healthy Nuclei (%): 81%
  Population Hoechst High Intensity Objects (%): 7% and 6%
  Population Membrane Permeable-Phenotype (%): 0%
  Population Mitochondria Different-Phenotype (%): 31% and 65%
  Population Mitotic Cells (%): 80% and 43%
  Population Normal (%): 92% and 93%
  Population Pyknosed Nuclei (%): 11%
  Population Tubulin-Different-Phenotype (%): 26% and 27%
[2]
  Population Apoptotic (%): 55% and 56%
  Population Fragmented Nuclei (%): 12% and 11%
  Population Healthy Nuclei (%): 75% and 61%
  Population Membrane Permeable-Phenotype (%): 1% and 0%
  Population Mitochondria Different-Phenotype (%): 65% and 62%
  Population Mitotic Cells (%): 44% and 43%
  Population Normal (%): 90% and 59%
  Population Pyknosed Nuclei (%): 11% and 26%
  Population Tubulin-Different-Phenotype (%): 39% and 25%
[3]
  Population Apoptotic (%): 19% and 36%
  Population Fragmented Nuclei (%): 9%
  Population Healthy Nuclei (%): 80%
  Population Hoechst High Intensity Objects (%): 5% and 7%
  Population Membrane Permeable-Phenotype (%): 0% and 1%
  Population Mitochondria Different-Phenotype (%): 25% and 41%
  Population Mitotic Cells (%): 80% and 63%
  Population Normal (%): 94% and 92%
  Population Pyknosed Nuclei (%): 9% and 10%
  Population Tubulin-Different-Phenotype (%): 21% and 18%
[4]
  Population Apoptotic (%): 50% and 80%
  Population Fragmented Nuclei (%): 13% and 11%
  Population Healthy Nuclei (%): 75% and 71%
  Population Membrane Permeable-Phenotype (%): 0%
  Population Mitochondria Different-Phenotype (%): 50% and 43%
  Population Mitotic Cells (%): 50% and 19%
  Population Normal (%): 91% and 60%
  Population Pyknosed Nuclei (%): 11% and 17%
  Population Tubulin-Different-Phenotype (%): 36% and 25%
[5]
  Population Apoptotic (%): 16% and 35%
  Population Fragmented Nuclei (%): 11% and 12%
  Population Healthy Nuclei (%): 81% and 78%
  Population Hoechst High Intensity Objects (%): 3%
  Population Membrane Permeable-Phenotype (%): 1%
  Population Mitochondria Different-Phenotype (%): 13% and 24%
  Population Mitotic Cells (%): 83% and 64%
  Population Normal (%): 96%
  Population Pyknosed Nuclei (%): 7% and 8%
  Population Tubulin-Different-Phenotype (%): 9% and 15%
[6]
  Population Apoptotic (%): 33% and 69%
  Population Fragmented Nuclei (%): 21% and 17%
  Population Healthy Nuclei (%): 72% and 67%
  Population Membrane Permeable-Phenotype (%): 0%
  Population Mitochondria Different-Phenotype (%): 25% and 34%
  Population Mitotic Cells (%): 66% and 30%
  Population Normal (%): 96% and 78%
  Population Pyknosed Nuclei (%): 5% and 14%
  Population Tubulin-Different-Phenotype (%): 11% and 13%
